Results of several laboratories.
Read-out: cell growth or viability

COC1=C2C[C@@H](C)C[C@H](OC)[C@H](O)[C@@H](C)/C=C(\C)[C@H](OC(N)=O)[C@@H](OC)/C=C\C=C(/C)C(=O)NC(=C(C)C1=O)C2=O — IC50 (ARPE-19; MTT): > 20 µM
C1COCCN1.COc1ccc(/C=C\c2cc(I)c(OC)c(I)c2)cc1OP(=O)(O)O — GI50 (SF-268; SRB; 48 h): 0.054 µg/mL
C=CC(=O)Nc1cc(Nc2nccc(-c3cn(C)c4ccccc34)n2)c(OC)cc1N(C)CCN(C)C — GI50 (BaF3; 72 h): 2.76 µM
COc1c2c(cc3c1OCO3)[C@]13C=C[C@H](OC)C[C@@H]1[N@](C2)C[C@H]3OC(=O)c1ccoc1 — IC50 (PANC-1; WST-1): > 10 µM
COc1cc(C(=O)c2cc3cc(N)cc(OC)c3s2)cc(OC)c1OC — IC50 (human Lymphocyte; MTT; 72 h): > 20 µM
COC1=C2C[C@@H](C)C[C@H](OC)[C@H](O)[C@@H](C)/C=C(\C)[C@H](OC(N)=O)[C@@H](OC)/C=C\C=C(/C)C(=O)NC(=C(c3ccccc3)C1=O)C2=O — IC50 (ARPE-19; MTT): 8.3 µM
CCCc1cc(=O)n2nc(NCc3c(F)cc(Cl)cc3F)c(C#N)c2[nH]1 — IC50 (CAL-51; ATP luminescence; 72 h): > 50 µM
COc1c2c(cc3c1OCO3)[C@]13C=C[C@H](OC)C[C@@H]1[N@](C2)C[C@H]3OC(=O)c1ccco1 — IC50 (PANC-1; WST-1): > 10 µM
